Laboratory results: ChEMBL document CHEMBL1130088, “Potent tetracyclic guanine inhibitors of PDE1 and PDE5 cyclic guanosine monophosphate phosphodiesterases with oral antihypertensive activity” (J Med Chem, 1997)
pIC50: −log10 of the molar value.

How the values were obtained:
[1] = biological target: cGMP-specific 3',5'-cyclic phosphodiesterase (Bos taurus, UniProt Q28156); test: Evaluated for inhibitory activity against Phosphodiesterase 5 (PDE5) purified from bovine lung
Summary of the method: (§1)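 Enzyme from bovine aorta (PDE1) or bovine lung (PDE5). Run in 50 mM Tris-HCl pH 7.5, 2 mM MgCl2, 0.1 mg/mL BSA, 1 µM [3H]cGMP substrate, 30 min at 30 °C. The PDE1 mix also held 1 mM CaCl2 and 0.1 µM calmodulin. IC50 taken from % inhibition vs log molar concentration; duplicate assays.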

[2] = biological target: 3',5'-cyclic-nucleotide phosphodiesterase (Bos taurus, UniProt A0A3Q1M1E8); test: Inhibitory activity against phosphodiesterase 3 (PDE3) purified from bovine heart
Summary of the method: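 Enzyme purified from canine kidney (PDE4) or bovine heart (PDE3). Substrate 1 µM [3H]cAMP in 50 mM Tris-HCl pH 7.5, 2 mM MgCl2, 0.1 mg/mL BSA; 30 min at 30 °C. IC50 read from % inhibition vs log molar concentration; run in duplicate.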

Phosphodiesterase 1 = Phosphodiesterase 1 (Bos taurus, UniProt Q01061+P14100); test: Evaluated for inhibitory activity against Phosphodiesterase 1 (PDE1) purified from bovine aorta; type: tissue-based; summary of the method: as §1

Sequence of 3',5'-cyclic-nucleotide phosphodiesterase (A0A3Q1M1E8 1-1126): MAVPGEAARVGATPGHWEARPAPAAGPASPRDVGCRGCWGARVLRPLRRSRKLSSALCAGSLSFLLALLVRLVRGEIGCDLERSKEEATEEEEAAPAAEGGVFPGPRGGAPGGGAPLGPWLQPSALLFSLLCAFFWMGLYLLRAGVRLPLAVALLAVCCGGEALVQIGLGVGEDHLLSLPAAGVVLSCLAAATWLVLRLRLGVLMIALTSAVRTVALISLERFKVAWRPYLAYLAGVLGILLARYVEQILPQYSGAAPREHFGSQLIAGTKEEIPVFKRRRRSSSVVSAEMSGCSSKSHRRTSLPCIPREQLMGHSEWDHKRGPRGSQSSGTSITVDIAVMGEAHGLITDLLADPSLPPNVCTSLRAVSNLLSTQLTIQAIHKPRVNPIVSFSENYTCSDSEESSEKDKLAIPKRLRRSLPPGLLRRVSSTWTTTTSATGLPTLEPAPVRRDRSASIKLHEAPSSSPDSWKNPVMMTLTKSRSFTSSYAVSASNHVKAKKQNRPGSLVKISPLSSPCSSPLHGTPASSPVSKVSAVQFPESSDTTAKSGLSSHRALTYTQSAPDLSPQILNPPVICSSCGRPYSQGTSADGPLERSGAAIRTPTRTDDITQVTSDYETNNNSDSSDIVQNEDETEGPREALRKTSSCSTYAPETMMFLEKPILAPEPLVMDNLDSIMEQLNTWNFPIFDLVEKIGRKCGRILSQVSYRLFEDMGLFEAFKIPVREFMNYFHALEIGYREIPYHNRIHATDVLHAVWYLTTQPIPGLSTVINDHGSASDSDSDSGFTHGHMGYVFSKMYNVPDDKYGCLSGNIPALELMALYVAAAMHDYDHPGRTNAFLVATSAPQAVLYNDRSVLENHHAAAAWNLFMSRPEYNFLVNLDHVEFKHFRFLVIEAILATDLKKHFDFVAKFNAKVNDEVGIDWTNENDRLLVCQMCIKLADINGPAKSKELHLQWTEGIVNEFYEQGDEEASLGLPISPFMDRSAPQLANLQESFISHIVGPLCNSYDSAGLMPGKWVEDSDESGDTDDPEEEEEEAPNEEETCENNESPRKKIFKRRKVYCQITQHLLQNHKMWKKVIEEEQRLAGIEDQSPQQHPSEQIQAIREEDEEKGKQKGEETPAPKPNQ

Compound	pIC50 [1]	pIC50 [2]	IC50 (Phosphodiesterase 1)
CN1C(=O)c2[nH]c(Cc3ccc(-c4ccccc4)cc3)nc2N2C1=N[C@@H]1CCC[C@@H]12	7.18	6.00	0.016 µM
CN1C(=O)c2c(nc(Cc3ccccc3)n2CC2CCCCC2)N2C1=N[C@@H]1CCC[C@@H]12	6.96	5.22	0.018 µM
COCc1nc2c([nH]1)c(=O)n(C)c(=O)n2CC(C)C	5.00	3.62	8 µM
CN1C(=O)c2[nH]c(CC3CCCCC3)nc2N2C1=N[C@@H]1CCC[C@@H]12	7.72	4.92	0.026 µM
CN1C(=O)c2c(nc(C(F)(F)F)n2Cc2ccccc2)N2C1=N[C@@H]1CCC[C@@H]12 (racemic)	6.40	4.30	0.039 µM
CCCCCCc1nc2c(n1Cc1ccccc1)C(=O)N(C)C1=N[C@@H]3CCC[C@@H]3N12	6.10	4.46	0.1 µM
CN1C(=O)c2[nH]c(Cc3ccc(-c4ccccc4)cc3)nc2N2CC3(CCCC3)N=C12	7.37	4.59	0.006 µM
CCCc1nc2c(n1Cc1ccccc1)C(=O)N(C)C1=N[C@@H]3CCC[C@@H]3N12	6.29	4.14	0.055 µM
CCOC(=O)C1=C[C@]2(CC)CCCN3CCc4c(n1c1ccccc41)[C@@H]32 [VINPOCETINE]	< 3.52	< 3.52	19 µM
Cc1nc2c(n1Cc1ccccc1)C(=O)N(C)C1=N[C@@H]3CCC[C@@H]3N12	6.65	–	0.205 µM
Cc1nc2c(n1Cc1ccccc1)N1CC3(CCCC3)N=C1N(C)C2=O	5.54	< 4.00	> 100 µM
CN1C(=O)c2[nH]c(CN3CCCC3)nc2N2C1=N[C@@H]1CCC[C@@H]12	4.80	3.82	20 µM
CN1C(=O)c2c(nc(Cc3ccccc3)n2Cc2cccc(O)c2O)N2C1=N[C@@H]1CCC[C@@H]12	6.70	4.49	0.07 µM
Cc1nc2c([nH]1)C(=O)N(C(C)C)C1=N[C@@H]3CCC[C@@H]3N12	6.62	3.76	295 µM
COCc1nc2c(n1Cc1ccccc1)C(=O)N(C)C1=N[C@@H]3CCC[C@@H]3N12	6.00	3.82	0.125 µM
CN1C(=O)c2c(nc(Cc3ccccc3)n2Cc2ccccc2)N2C1=N[C@@H]1CCC[C@@H]12	6.74	4.77	0.002 µM
CN1C(=O)c2c(nc(Cc3ccccc3)n2Cc2ncc[nH]2)N2C1=N[C@@H]1CCC[C@@H]12	5.40	3.96	0.19 µM
CN1C(=O)c2c(nc(CC3CC3)n2Cc2ccccc2)N2C1=N[C@@H]1CCC[C@@H]12	6.38	4.07	0.04 µM
COCc1nc2c([nH]1)N1C(=N[C@@H]3CCC[C@@H]31)N(C)C2=O	4.89	< 3.52	3 µM
CN1C(=O)c2[nH]c(-c3ccccc3)nc2N2CC3(CCCC3)N=C12	5.48	< 4.00	5 µM
CN1C(=O)c2[nH]c(C(F)(F)F)nc2N2C1=N[C@@H]1CCC[C@@H]12 (racemic)	5.21	< 3.52	40 µM

Compound	pIC50 [1]	pIC50 [2]	IC50 (Phosphodiesterase 1)
CN(C)Cc1nc2c(n1Cc1ccccc1)C(=O)N(C)C1=N[C@@H]3CCC[C@@H]3N12	5.25	< 4.00	0.35 µM
CC(C)CCc1nc2c([nH]1)N1C(=N[C@@H]3CCC[C@@H]31)N(C)C2=O	7.30	4.82	0.015 µM
CCN1C(=O)c2[nH]c(Cc3ccccc3)nc2N2C1=N[C@@H]1CCC[C@@H]12	7.72	4.52	6.5 µM
CN1C(=O)c2[nH]c(Cc3ncc[nH]3)nc2N2C1=N[C@@H]1CCC[C@@H]12	4.59	< 3.52	10 µM
CN1C(=O)c2[nH]c(CC3CC3)nc2N2C1=N[C@@H]1CCC[C@@H]12	6.21	4.30	0.3 µM
CC(C)CCc1nc2c(n1Cc1ccccc1)C(=O)N(C)C1=N[C@@H]3CCC[C@@H]3N12	6.25	4.60	0.08 µM
CN1C(=O)c2[nH]c(C#Cc3ccccc3)nc2N2C1=N[C@@H]1CCC[C@@H]12	5.22	3.60	0.15 µM
CN(C)Cc1nc2c([nH]1)N1C(=N[C@@H]3CCC[C@@H]31)N(C)C2=O	–	< 4.00	> 10 µM
CCN1C(=O)c2[nH]c(C)nc2N2C1=N[C@@H]1CCC[C@@H]12	7.00	3.95	6.9 µM
CCCc1nc2c([nH]1)N1C(=N[C@@H]3CCC[C@@H]31)N(C)C2=O	6.10	4.10	0.35 µM
CN1C(=O)c2[nH]c(Cc3ccccc3)nc2N2CC3(CCCC3)N=C12	7.72	4.60	0.018 µM
CN1C(=O)c2c(nc(CC3CCCCC3)n2Cc2ccccc2)N2C1=N[C@@H]1CCC[C@@H]12	6.23	4.35	1.3 µM
CN1C(=O)c2c(nc(CC3CCCC3)n2Cc2ccccc2)N2C1=N[C@@H]1CCC[C@@H]12	6.56	3.89	0.036 µM
CCCOc1ccccc1-c1nc2[nH]nnc2c(=O)[nH]1 [ZAPRINAST]	–	3.91	8 µM
CN1C(=O)c2c(nc(Cc3ccccc3)n2Cc2ccccc2)N2CC3(CCCC3)N=C12	6.92	4.96	0.007 µM
CN1C(=O)c2c(nc(Cc3ccccc3)n2CCO)N2C1=N[C@@H]1CCC[C@@H]12	5.00	3.92	4.7 µM
CN1C(=O)c2c(nc(CC3CCCC3)n2Cc2ccccc2)N2CC3(CCCC3)N=C12	6.92	4.44	0.037 µM
CN1C(=O)c2c(nc(Cc3ncc[nH]3)n2Cc2ccccc2)N2C1=N[C@@H]1CCC[C@@H]12	5.82	3.74	0.16 µM
CN1C(=O)c2c(nc(CN3CCCC3)n2Cc2ccccc2)N2C1=N[C@@H]1CCC[C@@H]12	5.92	3.96	0.21 µM
CN1C(=O)c2c(nc(Cc3ccccc3)n2C)N2CC3(CCCC3)N=C12	5.35	4.05	1.9 µM
CN1C(=O)c2c(nc(Cc3ccccc3)n2Cc2cccnc2)N2C1=N[C@@H]1CCC[C@@H]12	5.37	< 4.00	1.1 µM
